What was measured:
Homo sapiens [1] = assay: Toxicity in healthy human assessed as occurrence of migraine at 50 mg, po administered as single dose relative to control; type: organism-based; settings: in vivo
Homo sapiens [2] = assay: Toxicity in healthy human assessed as occurrence of palpitations at 100 mg, po administered as single dose relative to control; type: organism-based; settings: in vivo
[3] = Apparent oral clearance in healthy human at 12.5 mg, po administered as single dose coadministered with 100 mg of ritonavir; type: ADME, organism-based; settings: in vivo
Method in brief: (§1)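 Healthy male volunteers, fasted. Ritonavir 100 mg given 10 h before and again together with single oral BILR 355 in PEG solution. EDTA plasma sampled predose to 144 h. LC-MS/MS assay after protein precipitation. Noncompartmental analysis, AUC by linear up/log down trapezoidal rule; Vss = CL/F·(MRTp.o. − 1/Ka).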

[4] = Apparent oral clearance in healthy human at 62.5 mg, po administered as single dose coadministered with 100 mg of ritonavir; type: ADME, organism-based; settings: in vivo; method in brief: as §1
[5] = Apparent oral clearance in healthy human at 75 mg, po administered as single dose coadministered with 100 mg of ritonavir; type: ADME, organism-based; settings: in vivo; method in brief: as §1
[6] = Mean residence time in healthy human at 25 mg, po administered as single dose coadministered with 100 mg of ritonavir; type: ADME, organism-based; settings: in vivo
[7] = Mean residence time in high fat fed healthy human at 50 mg, po administered as single dose coadministered with 100 mg of ritonavir; type: ADME, organism-based; settings: in vivo
[8] = Renal clearance in healthy human at 12.5 mg, po administered as single dose coadministered with 100 mg of ritonavir by high-pressure liquid chromatography-tandem mass spectrometry/mass spectrometry method; type: ADME, organism-based, Kidney; settings: in vivo, read-out: CL_renal (converted)
[9] = Renal clearance in high fat fed healthy human at 50 mg, po administered as single dose coadministered with 100 mg of ritonavir by high-pressure liquid chromatography-tandem mass spectrometry/mass spectrometry method; type: ADME, organism-based, Kidney; settings: in vivo, read-out: CL_renal (converted)
Homo sapiens [10] = assay: Toxicity in healthy human assessed as occurrence of aphthous stomatitis at 100 mg, po administered as single dose; type: organism-based; settings: in vivo
Homo sapiens [11] = assay: Toxicity in healthy human assessed as occurrence of diarrhea at 5 mg, po administered as single dose coadministered with 100 mg of ritonavir; type: organism-based; settings: in vivo
Homo sapiens [12] = assay: Toxicity in healthy human assessed as occurrence of diarrhea at 12.5 mg, po administered as single dose coadministered with 100 mg of ritonavir; type: organism-based; settings: in vivo
Homo sapiens [13] = assay: Toxicity in healthy human assessed as occurrence of diarrhea at 87.5 mg, po administered as single dose coadministered with 100 mg of ritonavir; type: organism-based; settings: in vivo
Homo sapiens [14] = assay: Toxicity in healthy human assessed as occurrence of maculopapular rash at 100 mg, po administered as single dose; type: organism-based; settings: in vivo
[15] = AUC (0 to infinity) in healthy human at 50 mg, po administered as single dose; type: ADME, organism-based; set-up: dose 50 mg, time infinity, route oral; settings: plasma
Method in brief: (§2)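 Healthy male volunteers, six active plus two placebo per dose group, single oral dose in PEG solution with 200 ml water after overnight fast; breakfast 60 to 90 min post-dose. EDTA plasma sampled predose to 144 h. Assayed by validated LC-MS/MS after protein precipitation. Noncompartmental analysis, AUC by linear up/log down trapezoidal rule; Vss = CL/F·(MRTp.o. − 1/Ka).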

[16] = AUC (0 to last) in healthy human at 5 mg, po administered as single dose; type: ADME, organism-based; set-up: dose 5 mg, time 0 - last, route oral; settings: plasma; method in brief: as §2
[17] = AUC (0 to last) in healthy human at 50 mg, po administered as single dose; type: ADME, organism-based; set-up: dose 50 mg, route oral, time 0 - last; settings: plasma; method in brief: as §2
[18] = Apparent oral clearance in healthy human at 25 mg, po administered as single dose; type: ADME, organism-based; settings: in vivo; method in brief: as §2
Homo sapiens [19] = assay: Apparent oral clearance in healthy human at 75 mg, po administered as single dose; type: ADME, organism-based; settings: in vivo; method in brief: as §2
Homo sapiens [20] = assay: Ratio of half life in human at 12.5 mg, po in presence of 100 mg of ritonavir to half life in human at 12.5 mg, po; type: ADME, organism-based; settings: in vivo
Homo sapiens [21] = assay: Ratio of half life in human at 25 mg, po in presence of 100 mg of ritonavir to half life in human at 25 mg, po; type: ADME, organism-based; settings: in vivo
Homo sapiens [22] = assay: Toxicity in healthy human assessed as occurrence of abdominal pain at 25 mg, po administered as single dose relative to control; type: organism-based, Abdomen; settings: in vivo
Homo sapiens [23] = assay: Toxicity in healthy human assessed as occurrence of abdominal pain at 75 mg, po administered as single dose relative to control; type: organism-based, Abdomen; settings: in vivo
[24] = Apparent volume of distribution at steady state in healthy human at 12.5 mg, po administered as single dose; type: ADME, organism-based; settings: in vivo, read-out: Vss/F; method in brief: as §2
[25] = AUC (0 to last) in healthy human at 25 mg, po administered as single dose coadministered with 100 mg of ritonavir; type: ADME, organism-based; set-up: dose 25 mg, route oral, time 0 - last; settings: plasma; method in brief: as §1
[26] = AUC (0 to last) in high fat fed healthy human at 50 mg, po administered as single dose coadministered with 100 mg of ritonavir; type: ADME, organism-based; set-up: dose 50 mg, route oral, time 0 - last; settings: plasma
Method in brief: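 Fed cohort of 6 healthy men given an FDA-type high-fat breakfast (about 150, 250 and 500 to 600 cal from protein, carbohydrate and fat) 30 min before dosing. Ritonavir 100 mg given 10 h earlier and again with the single oral dose in PEG solution. Plasma sampled to 144 h, LC-MS/MS, noncompartmental analysis.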

[27] = Cmax in healthy human at 5 mg, po administered as single dose coadministered with 100 mg of ritonavir by high-pressure liquid chromatography-tandem mass spectrometry/mass spectrometry method; type: ADME, organism-based; set-up: dose 5 mg, route oral; settings: in vivo
Method in brief: (§3)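 Healthy male volunteers, fasted overnight, got one oral dose of BILR 355 in PEG solution with 200 ml water. Ritonavir 100 mg was given 10 h before and again with the dose. Plasma was sampled (EDTA) from predose to 144 h and assayed by validated LC-MS/MS. Cmax and Vz/F came from noncompartmental analysis. Vss/F = CL/F·(MRTp.o. − 1/Ka), with Ka from compartmental modelling.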

[28] = Cmax in healthy human at 50 mg, po administered as single dose coadministered with 100 mg of ritonavir by high-pressure liquid chromatography-tandem mass spectrometry/mass spectrometry method; type: ADME, organism-based; set-up: dose 50 mg, route oral; settings: in vivo; method in brief: as §3
[29] = Cmax in high fat fed healthy human at 50 mg, po administered as single dose coadministered with 100 mg of ritonavir by high-pressure liquid chromatography-tandem mass spectrometry/mass spectrometry method; type: ADME, organism-based; set-up: dose 50 mg, route oral; settings: in vivo
Method in brief: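 Fed cohort: healthy males ate an FDA-recipe high-fat breakfast (about 150/250/500-600 cal from protein/carbohydrate/fat) 30 min before a 50 mg oral dose of BILR 355 in PEG solution. Ritonavir 100 mg was given 10 h before and with the dose. Plasma was sampled over 144 h and assayed by LC-MS/MS. Noncompartmental analysis gave Cmax and Vz/F. Vss/F = CL/F·(MRTp.o. − 1/Ka).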

[30] = Tmax in healthy human at 5 mg, po administered as single dose coadministered with 100 mg of ritonavir; type: ADME, organism-based; settings: in vivo
[31] = Tmax in high fat fed healthy human at 50 mg, po administered as single dose coadministered with 100 mg of ritonavir; type: ADME, organism-based; settings: in vivo
Homo sapiens [32] = assay: Toxicity in healthy human assessed as occurrence of headache at 12.5 mg, po administered as single dose relative to control; type: organism-based; settings: in vivo
Homo sapiens [33] = assay: Toxicity in healthy human assessed as occurrence of headache at 25 mg, po administered as single dose relative to control; type: organism-based; settings: in vivo
Homo sapiens [34] = assay: Toxicity in healthy human assessed as occurrence of nausea at 25 mg, po administered as single dose relative to control; type: organism-based; settings: in vivo

In the case of CCN1c2ncc(CCOc3cc[n+]([O-])c4ccccc34)cc2C(=O)N(C)c2cccnc21 [BILR 355], the Activity (Homo sapiens [1]) is reported as 0%, the Activity (Homo sapiens [2]) is reported as 0% and the CL/F [3] is reported as 112 mL/min. It also gave a CL/F [4] of 141 mL/min, a CL/F [5] of 106 mL/min and an MRT [6] of 18.1 h. For the same compound, the MRT [7] was 18.7 h, the CL renal [8] was 7.3 mL/min and the CL renal [9] was 4.98 mL/min. For the same compound, the Activity (Homo sapiens [10]) was 0%, the Activity (Homo sapiens [11]) was 0% and the Activity (Homo sapiens [12]) was 0%. It also gave an Activity (Homo sapiens [13]) of 16.7%, an Activity (Homo sapiens [14]) of 0% and an AUC(0-inf) [15] of 419 ng·h/mL. The AUC(0-t) [16] was 13.6 ng·h/mL, the AUC(0-t) [17] was 406 ng·h/mL and the CL/F [18] was 3400 mL/min. For the same compound, the CL/F (Homo sapiens [19]) was 272 L/h, the Ratio (Homo sapiens [20]) was 3.9 and the Ratio (Homo sapiens [21]) was 3.3. For the same compound, the Activity (Homo sapiens [22]) was 16.7%, the Activity (Homo sapiens [23]) was 16.7% and the Vd/F [24] was 1460 L. It also gave an AUC(0-t) [25] of 4140 ng·h/mL, an AUC(0-t) [26] of 7970 ng·h/mL and a Cmax [27] of 25.3 ng/mL. The Cmax [28] was 468 ng/mL, the Cmax [29] was 430 ng/mL and the Tmax [30] was 5.71 h. For the same compound, the Tmax [31] was 6 h, the Activity (Homo sapiens [32]) was 0% and the Activity (Homo sapiens [33]) was 16.7%. For the same compound, the Activity (Homo sapiens [34]) was 0%.

Reference: ChEMBL document CHEMBL1629563, “Pharmacokinetic and safety evaluation of BILR 355, a second-generation nonnucleoside reverse transcriptase inhibitor, in healthy volunteers” (Antimicrob Agents Chemother, 2008)
